Source: ChEMBL document CHEMBL4765315, “Discovery of IAP-recruiting BCL-X PROTACs as potent degraders across multiple cancer cell lines” (Eur J Med Chem, 2020)
Activity calls are given as the source filed them. The calls are words filed in the database; no cut-off is given here.

How the values were obtained:
[1] = system: Bcl-2-like protein 1/E3 ubiquitin-protein ligase XIAP (Homo sapiens); assay: Protac activity at BCL-XL/XIAP E3 ligase in human MyLa1929 cells assessed as degradation of BCL-XL by measuring remaining protein at 500 nM measured after 16 hrs by Western blot analysis (reference value: 100%)
[2] = Antiproliferative activity against human MyLa1929 cells assessed as cell viability measured after 72 hrs by MTS assay; format: functional, cell-based
Outline: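 MTS tetrazolium read-out of viability after 72 h continuous exposure. MyLa 1929 seeded at 1×10^5 cells per well; EC50/IC50 fitted from concentration–response curves. For MyLa 1929, values are means of at least two independent experiments.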

MOLT-4 = assay: Antiproliferative activity against human MOLT-4 cells assessed as cell viability measured after 72 hrs by MTS assay; format: functional, cell-based
[3] = Selectivity ratio of IC50 for human platelets to IC50 for human MyLa1929 cells
Outline: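 Platelets were isolated from platelet-rich plasma in acid citrate buffer with PGE1 (1 µM) and apyrase (0.2 units/mL) at final concentration. They were adjusted to 2 × 10^8/mL in HEPES Tyrode's buffer with 10% FBS, PGE1 and apyrase, then treated for 48 h and read by MTS. MyLa 1929 cells (1×10^5 per well) were treated for 72 h and read by MTS, with IC50 from at least two independent experiments. The ratio is platelet IC50 over MyLa 1929 IC50.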

WI-38 = assay: Cytotoxicity against human WI-38 cells assessed as cell viability measured after 72 hrs by MTS assay; format: cell-based; conditions: WI-38, 72 h
Platelet = assay: Cytotoxicity against human platelet assessed as cell viability measured after 48 hrs by MTS assay
[4] = target: Protein cereblon/Bcl-2-like protein 1 (Homo sapiens) (UniProt Q07817+Q96SW2); assay: Protac activity at BCL-XL/CRBN in human MyLa1929 cells assessed as degradation of BCL-XL at 0.01 to 3 uM measured after 16 hrs by western blot analysis; format: cell-based; conditions: dose 0.01-3 µM
Sequence of Protein cereblon/Bcl-2-like protein 1 (Homo sapiens) (Q07817 whole entry, looked up): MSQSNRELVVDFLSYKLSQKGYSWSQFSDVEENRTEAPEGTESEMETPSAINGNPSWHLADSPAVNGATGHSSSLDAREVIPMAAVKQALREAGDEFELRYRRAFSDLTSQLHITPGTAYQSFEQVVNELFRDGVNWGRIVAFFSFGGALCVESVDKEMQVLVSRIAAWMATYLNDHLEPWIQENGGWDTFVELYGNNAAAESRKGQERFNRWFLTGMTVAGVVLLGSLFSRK
Sequence of Protein cereblon/Bcl-2-like protein 1 (Homo sapiens) (Q96SW2 whole entry, looked up): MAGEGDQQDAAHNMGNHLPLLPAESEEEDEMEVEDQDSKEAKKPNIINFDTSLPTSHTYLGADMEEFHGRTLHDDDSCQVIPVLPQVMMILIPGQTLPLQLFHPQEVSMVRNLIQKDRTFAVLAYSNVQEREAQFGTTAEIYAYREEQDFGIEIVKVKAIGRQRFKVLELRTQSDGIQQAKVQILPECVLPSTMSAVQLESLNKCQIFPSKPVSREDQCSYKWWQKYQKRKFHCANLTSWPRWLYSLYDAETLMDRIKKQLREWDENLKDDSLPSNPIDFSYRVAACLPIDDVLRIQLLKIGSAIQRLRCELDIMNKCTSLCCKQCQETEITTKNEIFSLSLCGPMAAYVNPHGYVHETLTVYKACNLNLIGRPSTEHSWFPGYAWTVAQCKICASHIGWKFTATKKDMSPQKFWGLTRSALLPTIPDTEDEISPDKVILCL
Outline: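 MyLa 1929 cells treated 16 h with compound (single 500 nM or concentration series), then harvested for immunoblot. Membranes blocked in 5% milk/TBS-Tween, primary antibody overnight at 4 °C, HRP secondary, ECL detection. BCL-XL band normalized to β-actin by densitometry; reported as % protein remaining versus vehicle.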

[5] = Homo sapiens, MyLa1929, 72 h, read-out: IC50

SMILES | Remaining BCL-XL protein [1] [%] | IC50 [2, 5] [nM] | other results
CN[C@@H](C)C(=O)N[C@@H](C(=O)N1CCC[C@H]1c1nc(C(=O)c2cccc(OCCCCCCC(=O)N3CCN(CC[C@H](CSc4ccccc4)Nc4ccc(S(=O)(=O)NC(=O)c5ccc(N6CCN(CC7=C(c8ccc(Cl)cc8)CCC(C)(C)C7)CC6)cc5)cc4S(=O)(=O)C(F)(F)F)CC3)c2)cs1)C1CCCCC1 | 108 | > 10000 | –
CN(CCOCCOCCOCCNc1cccc2c1C(=O)N(C1CCC(=O)NC1=O)C2=O)CC[C@H](CSc1ccccc1)Nc1ccc(S(=O)(=O)NC(=O)c2ccc(N3CCN(CC4=C(c5ccc(Cl)cc5)CCC(C)(C)C4)CC3)cc2)cc1S(=O)(=O)C(F)(F)F (stereo partly specified) | – | – | IC50 ([2]; myla1929): Active; Activity (MOLT-4): Active
CN[C@@H](C)C(=O)N[C@@H](C(=O)N1CCC[C@H]1c1nc(C(=O)c2cccc(OCCCCC(=O)N3CCN(CC[C@H](CSc4ccccc4)Nc4ccc(S(=O)(=O)NC(=O)c5ccc(N6CCN(CC7=C(c8ccc(Cl)cc8)CCC(C)(C)C7)CC6)cc5)cc4S(=O)(=O)C(F)(F)F)CC3)c2)cs1)C1CCCCC1 | 80 | 1960 | –
CN[C@@H](C)C(=O)N[C@@H](C(=O)N1CCC[C@H]1c1nc(C(=O)c2cccc(OCCOCCOCCOCCOCC(=O)N3CCN(CC[C@H](CSc4ccccc4)Nc4ccc(S(=O)(=O)NC(=O)c5ccc(N6CCN(CC7=C(c8ccc(Cl)cc8)CCC(C)(C)C7)CC6)cc5)cc4S(=O)(=O)C(F)(F)F)CC3)c2)cs1)C1CCCCC1 | 29 | 75 | –
CN[C@@H](C)C(=O)N[C@@H](C(=O)N1CCC[C@H]1c1nc(C(=O)c2cccc(OCCCCCC(=O)N3CCN(CC[C@H](CSc4ccccc4)Nc4ccc(S(=O)(=O)NC(=O)c5ccc(N6CCN(CC7=C(c8ccc(Cl)cc8)CCC(C)(C)C7)CC6)cc5)cc4S(=O)(=O)C(F)(F)F)CC3)c2)cs1)C1CCCCC1 | 104 | > 10000 | –
CN[C@@H](C)C(=O)N[C@@H](C(=O)N1CCC[C@H]1c1nc(C(=O)c2cccc(OCCOCCOCCOCc3cn(CCCC(=O)N4CCN(CC[C@H](CSc5ccccc5)Nc5ccc(S(=O)(=O)NC(=O)c6ccc(N7CCN(CC8=C(c9ccc(Cl)cc9)CCC(C)(C)C8)CC7)cc6)cc5S(=O)(=O)C(F)(F)F)CC4)nn3)c2)cs1)C1CCCCC1 | 59 | 147 | –
CN[C@@H](C)C(=O)N[C@@H](C(=O)N1CCC[C@H]1c1nc(C(=O)c2cccc(OCCOCCOCc3cn(CCCC(=O)N4CCN(CC[C@H](CSc5ccccc5)Nc5ccc(S(=O)(=O)NC(=O)c6ccc(N7CCN(CC8=C(c9ccc(Cl)cc9)CCC(C)(C)C8)CC7)cc6)cc5S(=O)(=O)C(F)(F)F)CC4)nn3)c2)cs1)C1CCCCC1 | 31 | 157 | –
CC1(C)CCC(c2ccc(Cl)cc2)=C(CN2CCN(c3ccc(C(=O)NS(=O)(=O)c4ccc(N[C@H](CCN5CCOCC5)CSc5ccccc5)c(S(=O)(=O)C(F)(F)F)c4)cc3)CC2)C1 [NAVITOCLAX] | – | 50 | Ratio IC50 [3]: 137; IC50 (WI-38): 8060 nM; IC50 (Platelet): 189 nM
CN[C@@H](C)C(=O)N[C@@H](C(=O)N1CCC[C@H]1c1nc(C(=O)c2cccc(OCCOCCOCC(=O)N3CCN(CC[C@H](CSc4ccccc4)Nc4ccc(S(=O)(=O)NC(=O)c5ccc(N6CCN(CC7=C(c8ccc(Cl)cc8)CCC(C)(C)C7)CC6)cc5)cc4S(=O)(=O)C(F)(F)F)CC3)c2)cs1)C1CCCCC1 | 60 | 143 | –
O=C1CCC(N2C(=O)c3cccc(NCCOCCOCc4cn(CCCC(=O)N5CCN(CC#Cc6ccc(OCCCc7sc(N8CCc9cccc(C(=O)Nc%10nc%11ccccc%11s%10)c9C8)nc7C(=O)O)c(F)c6)CC5)nn4)c3C2=O)C(=O)N1 (stereo unspecified) | – | – | Activity [4]: Active; IC50 ([2]; myla1929): Active; Activity (MOLT-4): Active
CN[C@@H](C)C(=O)N[C@H]1CCO[C@H]2CC(C)(C)[C@@H](C(=O)N[C@@H]3CCCc4cc(O)ccc43)N2C1=O | – | > 10000 | –
CN[C@@H](C)C(=O)N[C@@H](C(=O)N1CCC[C@H]1c1nc(C(=O)c2cccc(OCCCC(=O)N3CCN(CC[C@H](CSc4ccccc4)Nc4ccc(S(=O)(=O)NC(=O)c5ccc(N6CCN(CC7=C(c8ccc(Cl)cc8)CCC(C)(C)C7)CC6)cc5)cc4S(=O)(=O)C(F)(F)F)CC3)c2)cs1)C1CCCCC1 | 55 | 997 | –
